From ChEMBL document CHEMBL1126046, “Geiparvarin analogues. 3. Synthesis and cytostatic activity of 3(2H)-furanone and 4,5-dihydro-3(2H)-furanone congeners of geiparvarin, containing a geraniol-like fragment in the side chain” (J Med Chem, 1992)
Values after ≈ are worked out from the molar mass of the structure shown.

Experiments:
[1] = Inhibitory effect on the proliferation of murine mammary carcinoma FM3A cells; assay type: functional, cell-based; details: Mus musculus
Procedure, shortened: (§1)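 5 × 10^4 cells were suspended in growth medium in microplate wells with varying concentrations of compound. They grew for 48 h at 37 °C in a humidified CO2-controlled atmosphere and were then counted in a Coulter counter. IC50 is the concentration inhibiting cell proliferation by 50%.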

MT4 [2] = experiment: Inhibitory effect on the proliferation of human T-lymphocyte MT-4 cells; assay type: functional, cell-based
Procedure, shortened: (§2)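 MT-4 cells (7.5 × 10^4 per well) in growth medium were incubated with graded compound concentrations for 120 h at 37 °C in a humidified CO2 atmosphere. Cell viability was assessed by trypan blue dye exclusion. IC50 is the concentration required for 50% inhibition of proliferation.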

[3] = Inhibitory effect on the proliferation of human T-lymphoblast molt/4F cells; assay type: functional
Procedure, shortened: (§3)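 7.5 × 10^4 cells in growth medium were exposed in microplate wells to a range of compound concentrations. Proliferation ran 72 h at 37 °C under humidified, CO2-controlled conditions, followed by Coulter counter cell counts. IC50 is the compound concentration giving 50% inhibition of proliferation.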

L1210 [4] = experiment: Inhibitory effect on the proliferation of murine leukemia L1210 cells; assay type: functional, cell-based; details: Mus musculus; procedure, shortened: as §1
Raji [5] = experiment: Inhibitory effect on the proliferation of human B-lymphoblast Raji cells.; assay type: functional, cell-based; procedure, shortened: as §3
Raji [6] = experiment: Inhibitory effect on the proliferation of human B-lymphoblast Raji cells; assay type: functional, cell-based; procedure, shortened: as §3
L1210 [7] = experiment: Inhibitory effect on the proliferation of murine leukemia L1210 cells.; assay type: functional, cell-based; details: Mus musculus; procedure, shortened: as §1
[8] = Inhibitory effect on the proliferation of T-lymphoblast molt/4F cells.; assay type: functional; details: Homo sapiens; procedure, shortened: as §3
MT4 [9] = experiment: Inhibitory effect on the proliferation of human T-lymphocyte MT-4 cells.; assay type: functional, cell-based; procedure, shortened: as §2

SMILES	IC50 (L1210 [4])	IC50 (Raji [5])	IC50 (Raji [6])	IC50 (L1210 [7])	IC50 [1]	IC50 (MT4 [2])	IC50 [3]	IC50 [8]	IC50 (MT4 [9])
C/C(=C\COc1c(Cl)cccc1Cl)CC/C=C(\C)C1CC(=O)C(C)(C)O1 (stereo not given)	58 µg/mL (≈ 146 µM)	59.9 µg/mL (≈ 151 µM)	–	–	51.2 µg/mL (≈ 129 µM)	32.5 µg/mL (≈ 81.8 µM)	50.5 µg/mL (≈ 127 µM)	–	–
C/C(=C\COc1ccc2ccc(=O)oc2c1)CC/C=C(\C)C1CC(=O)C(C)(C)O1 (stereo not given)	–	50.7 µg/mL (≈ 128 µM)	–	64.5 µg/mL (≈ 163 µM)	54.2 µg/mL (≈ 137 µM)	–	–	24.2 µg/mL (≈ 61 µM)	42.9 µg/mL (≈ 108 µM)
C/C(=C\COc1ccc2ccc(=O)oc2c1)C1CC(=O)C(C)(C)O1 (stereo not given)	–	226 µg/mL (≈ 688 µM)	–	211 µg/mL (≈ 643 µM)	215 µg/mL (≈ 655 µM)	–	–	97.5 µg/mL (≈ 297 µM)	107 µg/mL (≈ 326 µM)
COc1cccc(OC/C=C(\C)CC/C=C(\C)C2CC(=O)C(C)(C)O2)c1 (stereo not given)	66.5 µg/mL (≈ 186 µM)	–	50 µg/mL (≈ 139 µM)	–	68.7 µg/mL (≈ 192 µM)	51.5 µg/mL (≈ 144 µM)	33.8 µg/mL (≈ 94.3 µM)	–	–
C/C(=C\COc1ccc2ccc(=O)oc2c1)C1=CC(=O)C(C)(C)O1 [GEIPARVARIN]	–	8.25 µg/mL (≈ 25.3 µM)	–	5.31 µg/mL (≈ 16.3 µM)	7.87 µg/mL (≈ 24.1 µM)	–	–	7.92 µg/mL (≈ 24.3 µM)	1.64 µg/mL (≈ 5.03 µM)

Further lines, with some results ahead:

IC50 (L1210 [4])	IC50 (Raji [5])	IC50 (Raji [6])	IC50 (L1210 [7])	SMILES	IC50 [1]	IC50 (MT4 [2])	IC50 [3]	IC50 [8]	IC50 (MT4 [9])
30.7 µg/mL (≈ 77.7 µM)	–	26.2 µg/mL (≈ 66.3 µM)	–	C/C(=C\COc1c(Cl)cccc1Cl)CC/C=C(\C)C1=CC(=O)C(C)(C)O1	35.3 µg/mL (≈ 89.3 µM)	15.5 µg/mL (≈ 39.2 µM)	27.4 µg/mL (≈ 69.3 µM)	–	–
–	63.2 µg/mL (≈ 168 µM)	–	47.4 µg/mL (≈ 126 µM)	C/C(=C\COc1ccc2ccccc2c1)CC/C=C(\C)C1=CC(=O)C(C)(C)O1	56.4 µg/mL (≈ 150 µM)	–	51.6 µg/mL (≈ 137 µM)	–	38.6 µg/mL (≈ 103 µM)
64 µg/mL (≈ 195 µM)	–	50.7 µg/mL (≈ 154 µM)	–	C/C(=C\COc1ccccc1)CC/C=C(\C)C1CC(=O)C(C)(C)O1 (stereo not given)	59 µg/mL (≈ 180 µM)	43.1 µg/mL (≈ 131 µM)	27.6 µg/mL (≈ 84 µM)	–	–
–	40.3 µg/mL (≈ 123 µM)	–	38.7 µg/mL (≈ 119 µM)	C/C(=C\COc1ccccc1)CC/C=C(\C)C1=CC(=O)C(C)(C)O1	44.2 µg/mL (≈ 135 µM)	29.4 µg/mL (≈ 90.1 µM)	35.2 µg/mL (≈ 108 µM)	–	–
40.2 µg/mL (≈ 113 µM)	–	43 µg/mL (≈ 121 µM)	–	COc1ccc(OC/C=C(\C)CC/C=C(\C)C2=CC(=O)C(C)(C)O2)cc1	43.8 µg/mL (≈ 123 µM)	33.9 µg/mL (≈ 95.1 µM)	38.6 µg/mL (≈ 108 µM)	–	–
–	47.9 µg/mL (≈ 127 µM)	–	24.9 µg/mL (≈ 65.8 µM)	C/C(=C\COc1ccc2ccccc2c1)CC/C=C(\C)C1CC(=O)C(C)(C)O1 (stereo not given)	38.4 µg/mL (≈ 101 µM)	–	26.9 µg/mL (≈ 71.1 µM)	–	48.8 µg/mL (≈ 129 µM)
36.3 µg/mL (≈ 102 µM)	–	45.8 µg/mL (≈ 128 µM)	–	COc1cccc(OC/C=C(\C)CC/C=C(\C)C2=CC(=O)C(C)(C)O2)c1	45.9 µg/mL (≈ 129 µM)	34 µg/mL (≈ 95.4 µM)	35.9 µg/mL (≈ 101 µM)	–	–
–	25.2 µg/mL (≈ 63.9 µM)	–	39.7 µg/mL (≈ 101 µM)	C/C(=C\COc1ccc2ccc(=O)oc2c1)CC/C=C(\C)C1=CC(=O)C(C)(C)O1	53.7 µg/mL (≈ 136 µM)	–	–	28.5 µg/mL (≈ 72.2 µM)	15.6 µg/mL (≈ 39.5 µM)
